The source made the active and inactive calls. The rule behind the calls is not given here.
Key:
[1] = Inhibition of MM6 cell adhesion to BAEC at 100 uM relative to control by static assay; type: functional
Procedure, shortened: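 BAEC monolayers (passage 1-3, 7 days after seeding) stimulated with 20 ng/mL TNFα for 4 or 16 h, test agent in DMSO or vehicle for 20 min at 37 °C/5% CO2. After washing, leukocytes added at 1 × 10^6 cells/mL for 30 min at 37 °C. Non-adherent cells washed off, adherent cells counted microscopically. TNFα-stimulated adhesion set to 100%. Single concentration, 100 µM.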

AEC = assay: Viability of BAEC by Roche-XTT assay relative to control; type: functional, Bos taurus; set-up: concentration or dose not given beside the values
Procedure, shortened: (§1)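 XTT assay: metabolically active cells convert yellow tetrazolium XTT to orange formazan. Untreated control viability set to 100%. Cells were BAEC or MM6 as named in each line; MM6 tested at 100 µM.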

[2] = target: T1, P-selectin (Homo sapiens) (UniProt P16109); assay: Inhibition of sLex binding to P-selectin at 500 uM relative to control by glyco-ELISA assay
T1 sequence (whole entry): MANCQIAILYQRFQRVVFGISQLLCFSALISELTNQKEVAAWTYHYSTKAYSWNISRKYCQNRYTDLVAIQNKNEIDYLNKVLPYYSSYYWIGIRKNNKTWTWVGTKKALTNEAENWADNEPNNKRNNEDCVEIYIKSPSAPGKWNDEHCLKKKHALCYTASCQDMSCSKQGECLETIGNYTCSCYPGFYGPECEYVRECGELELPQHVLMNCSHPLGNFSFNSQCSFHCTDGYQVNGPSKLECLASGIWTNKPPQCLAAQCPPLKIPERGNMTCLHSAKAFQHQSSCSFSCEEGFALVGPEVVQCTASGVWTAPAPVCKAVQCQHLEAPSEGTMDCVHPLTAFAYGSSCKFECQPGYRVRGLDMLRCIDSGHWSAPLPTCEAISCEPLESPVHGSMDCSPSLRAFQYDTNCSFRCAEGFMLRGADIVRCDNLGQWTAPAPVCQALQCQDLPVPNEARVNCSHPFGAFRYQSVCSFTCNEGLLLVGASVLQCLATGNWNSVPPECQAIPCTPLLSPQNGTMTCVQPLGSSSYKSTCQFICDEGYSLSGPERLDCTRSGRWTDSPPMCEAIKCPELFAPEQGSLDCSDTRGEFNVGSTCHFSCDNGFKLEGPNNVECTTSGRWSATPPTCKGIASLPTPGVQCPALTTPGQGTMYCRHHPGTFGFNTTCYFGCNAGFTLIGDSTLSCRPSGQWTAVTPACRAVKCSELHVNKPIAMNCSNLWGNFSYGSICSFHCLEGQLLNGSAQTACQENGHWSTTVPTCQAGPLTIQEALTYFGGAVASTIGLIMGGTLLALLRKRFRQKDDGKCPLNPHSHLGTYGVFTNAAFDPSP
Procedure, shortened: (§2)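 Cell-free competitive binding assay. The named selectin is immobilized on microtiter plates, and compound plus sLex-tyrosine sulfate on biotinylated polyacrylamide are added. After incubation, bound ligand is detected by streptavidin-peroxidase, OD 414 nm, with empty-plate absorbance subtracted. Wells coated only with sLex define 0%; EDTA (blocks Ca2+-dependent binding) defines 100% inhibition.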

[3] = target: T2, L-selectin (Homo sapiens) (UniProt P14151); assay: Inhibition of sLex binding to L-selectin at 500 uM relative to control by glyco-ELISA assay; procedure, shortened: as §2
T2 sequence (whole entry): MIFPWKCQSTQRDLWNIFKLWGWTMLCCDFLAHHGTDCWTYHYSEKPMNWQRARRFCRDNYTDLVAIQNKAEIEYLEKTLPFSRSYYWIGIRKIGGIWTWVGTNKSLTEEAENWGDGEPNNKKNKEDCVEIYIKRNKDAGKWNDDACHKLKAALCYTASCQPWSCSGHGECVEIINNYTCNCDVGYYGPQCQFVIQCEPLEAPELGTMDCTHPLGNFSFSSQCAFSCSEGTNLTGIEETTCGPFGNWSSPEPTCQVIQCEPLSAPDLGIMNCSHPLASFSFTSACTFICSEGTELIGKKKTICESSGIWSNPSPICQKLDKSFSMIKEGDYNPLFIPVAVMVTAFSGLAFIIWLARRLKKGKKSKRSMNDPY

MONO-MAC-6 [4] = assay: Viability of MM6 cells at 100 uM by Roche-XTT assay relative to control; type: functional, Homo sapiens; procedure, shortened: as §1
[5] = target: T3, E-selectin (Homo sapiens) (UniProt P16581); assay: Inhibition of sLex binding to E-selectin at 100 uM relative to control by glyco-ELISA assay; procedure, shortened: as §2
T3 sequence (whole entry): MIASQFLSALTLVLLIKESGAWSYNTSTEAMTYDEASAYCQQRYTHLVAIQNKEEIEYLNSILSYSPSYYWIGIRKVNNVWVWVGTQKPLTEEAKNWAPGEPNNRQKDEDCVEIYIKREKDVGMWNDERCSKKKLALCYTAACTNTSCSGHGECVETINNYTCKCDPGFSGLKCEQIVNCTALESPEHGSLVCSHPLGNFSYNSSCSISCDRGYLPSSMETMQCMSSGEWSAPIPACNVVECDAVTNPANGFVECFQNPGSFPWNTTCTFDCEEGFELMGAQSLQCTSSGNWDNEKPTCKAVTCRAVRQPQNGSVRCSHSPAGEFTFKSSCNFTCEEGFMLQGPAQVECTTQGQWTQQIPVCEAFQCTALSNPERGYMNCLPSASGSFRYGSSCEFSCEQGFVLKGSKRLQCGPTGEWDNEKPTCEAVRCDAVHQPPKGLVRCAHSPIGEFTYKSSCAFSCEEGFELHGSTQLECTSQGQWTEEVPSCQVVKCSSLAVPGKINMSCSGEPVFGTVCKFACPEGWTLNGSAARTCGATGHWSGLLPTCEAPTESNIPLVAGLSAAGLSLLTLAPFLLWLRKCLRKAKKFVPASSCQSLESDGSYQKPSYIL

[6] = Viability in ATP-lite assay relative to control; type: functional; set-up: concentration or dose not given beside the values
[7] = target: T3, E-selectin (Homo sapiens); assay: Inhibition of sLex binding to E-selectin at 500 uM relative to control by glyco-ELISA assay; procedure, shortened: as §2
[8] = target: T1, P-selectin (Homo sapiens); assay: Inhibition of sLex binding to P-selectin at 100 uM relative to control by glyco-ELISA assay; procedure, shortened: as §2
Mus musculus [9] = assay: Reduction in proteose peptone-induced PMN extravasation in C57BL/J mouse peritonitis model at 50 mg/kg, ip; type: functional; set-up: scale not given: the % may be the effect or the level left; settings: route intraperitoneal
Procedure, shortened: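 Male C57BL/6 mice received 100 µL of a 50 mg/mL compound suspension in corn oil ip, or vehicle, then 1 h later 3 mL of 3% proteose peptone ip. Peritoneal leukocytes were lavaged at 6 h with cold HBSS/5 mM EDTA and stained with PE-conjugated anti-PMN, MOMA-2 and anti-CD2 antibodies. Cells were classified by scatter and fluorescence. Mean ± SEM, n = 4.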

[10] = target: T2, L-selectin (Homo sapiens); assay: Inhibition of sLex binding to L-selectin at 100 uM relative to control by glyco-ELISA assay; procedure, shortened: as §2
MONO-MAC-6 [11] = assay: Viability of MM6 cells at 50 uM by Roche-XTT assay relative to control; type: functional, Homo sapiens
Mus musculus [12] = assay: Reduction in proteose peptone-induced PMN extravasation in C57BL/J mouse peritonitis model at 100 mg/kg; type: functional, organism-based; set-up: dose 100 mg/kg

SMILES	inhibition [2] [%]	inhibition [3] [%]	inhibition [5] [%]	inhibition at 100 µM [1] [%]	Activity (AEC) [%]	Activity (MONO-MAC-6 [4]) [%]	Activity [6] [%]	other results
CCCCCCCCCCOc1cccc(OCCCCCC(=O)N(Cc2ccc(C(=O)O)cc2)c2ccc(C(=O)O)cc2)c1	–	–	–	93	100	–	–	–
CCCCCCCCCCOc1cc(OCCCCCCCCCC)cc(OCCCCCCON=C(c2ccc(C(=O)O)cc2)c2ccc(C(=O)O)cc2)c1	2	6	–	90	110	84	–	–
CCCCCCCCCCOc1cc(OCCCCCCCCCC)cc(OCCCCCCN(Cc2ccc(C(=O)OC)cc2)c2ccc(C(=O)OC)cc2)c1	–	–	–	61	111	5	–	–
CCCCCCCCCCOc1cc(OCCCCCCCCCC)cc(OCCCCCCN(Cc2ccc(C(=O)O)cc2)c2ccc(C(=O)O)cc2)c1	–	–	–	100	–	10	–	–
CCCCCCCCCCOc1cc(OCCCCCCCCCC)cc(OCCCCCC(=O)N(c2ccc(C(=O)OC)cc2)c2ccc(C(=O)OC)cc2)c1	16	16	–	10	–	–	–	inhibition [7]: 5%
CCCCCCCCCCOc1cc(OCCCCCCCCCC)cc(OCCCCCCON=C(c2ccc(Cl)cc2)c2ccc(Cl)cc2)c1	2	5	2	24	–	–	–	–
CCCCCCCCCCOc1cccc(OCCCCCCON=C(c2ccc(C(=O)O)cc2)c2ccc(C(=O)O)cc2)c1	–	–	–	67	40	–	–	Activity (MONO-MAC-6 [11]): 12%
CCCCCCCCCCOc1cc(OCCCCCCCCCC)cc(OCCCCCC(=O)N(c2ccc(C(=O)OC)cc2)c2ccc(C(=O)OC)c(C(=O)OC)c2)c1	90	95	–	115	90	50	58	inhibition [7]: 73%
CCCCCCCCCCOc1cc(OCCCCCCCCCC)cc(OCCCCCC(=O)N(Cc2ccc(C(=O)OC)cc2)c2ccc(C(=O)OC)cc2)c1	27	26	–	26	–	–	–	–
CC(=O)N[C@H]1[C@H]([C@H](O)[C@H](O)CO)O[C@@](O[C@H]2[C@@H](O)[C@@H](CO)O[C@@H](O[C@@H]([C@H](O[C@@H]3O[C@@H](C)[C@@H](O)[C@@H](O)[C@@H]3O)[C@H](C=O)NC(C)=O)[C@H](O)CO)[C@@H]2O)(C(=O)O)C[C@@H]1O [SIALYL LEWIS X]	–	–	–	41	–	–	–	Activity (Mus musculus [12]): inactive

Second part, led by results:

inhibition [2] [%]	inhibition [3] [%]	inhibition [5] [%]	SMILES	inhibition at 100 µM [1] [%]	Activity (AEC) [%]	Activity (MONO-MAC-6 [4]) [%]	Activity [6] [%]	other results
19	5	–	O=C(O)c1ccc(N(C(=O)CCCCCBr)c2cccc(C(=O)O)c2)cc1	2	75	–	–	–
79	86	18	CCCCCCCCCCOc1cccc(OCCCCCC(=O)N(Cc2ccc(C(=O)OC)cc2)c2cccc(C(=O)OC)c2)c1	45	99	98	62	–
49	50	–	CCCCCCCCCCOc1cc(OCCCCCCCCCC)cc(OCCCCCC(=O)N(Cc2ccc(C(=O)O)cc2)c2ccc(C(=O)O)cc2)c1	56	36	–	–	–
103	103	42	CCCCCCCCCCOc1cccc(OCCCCCC(=O)N(Cc2ccc(C(=O)O)cc2)c2cccc(C(=O)O)c2)c1	70	20	101	4	–
81	82	94	CCCCCCCCCCOc1cc(OCCCCCCCCCC)cc(OCCCCCCN(c2ccc(C(=O)O)cc2)c2ccc(C(=O)O)cc2)c1	107	102	112	77	inhibition [8]: 35%; Activity (Mus musculus [9]): 44%; inhibition [10]: 41%
78	75	65	CCCCCCCCCCOc1cccc(OCCCCCC(=O)N(Cc2ccc(C(=O)OC)cc2)c2ccc(C(=O)OC)cc2)c1	26	–	80	68	–
12	6	5	O=C(O)c1ccc(N(C(=O)CCCCCBr)c2ccc(C(=O)O)cc2)cc1	4	–	–	–	–
58	53	–	CCCCCCCCCCOc1cc(OCCCCCCCCCC)cc(OCCCCCC(=O)N(c2ccc(C(=O)O)cc2)c2cccc(C(=O)O)c2)c1	–	–	–	–	–
34	50	–	CCCCCCCCCCOc1cc(OCCCCCCCCCC)cc(OCCCCCCO/N=C(/c2ccc(C(=O)O)cc2)c2cccc(C(=O)O)c2)c1	100	–	–	–	–
95	92	43	CCCCCCCCCCOc1cc(OCCCCCCCCCC)cc(OCCCCCC(=O)N(Cc2ccc(C(=O)O)cc2)c2cccc(C(=O)O)c2)c1	82	46	11	0	–

Source: ChEMBL document CHEMBL1137388, “A novel class of potent nonglycosidic and nonpeptidic pan-selectin inhibitors” (2006)
